Assay outcomes as filed in PubChem BioAssay.
Hits are enriched below; roughly 3.5% of the tested compounds scored in any of these assays.
MrgX1 allo act – positive allosteric modulators of MrgX1, primary screen, HEK293 cells, Fluo-4 calcium flux. Mas-related G-protein coupled receptor member X1 (Homo sapiens), Q96LB2. FDSS; hits give high values. B-score at 10 µM. 0.63% of 310,000 active;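 active means plate-corrected calcium response at least 3 library SD above typical, normal starting fluorescence, not activating the receptor alone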;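 further: compound read alongside a low EC10 to EC30 dose of BAM8-22 agonist; peak minus trough fluorescence over baseline measured at the second addition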
MrgX1 antagonist – antagonists of human MrgX1 receptor, primary screen, HEK293 cells, Fluo-4 calcium flux. Mas-related G-protein coupled receptor member X1 (Homo sapiens), Q96LB2. BAM8-22 antagonism; hits give low values. B-score at 10 µM. 1.3% of 310,000 active. AID 588676, 2011;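 active means calcium-response B-score plate-corrected more than 3 library SD below zero, starting fluorescence within 5 deviations, no agonist response on first addition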;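 further: peak minus trough fluorescence over baseline after final BAM8-22 challenge near maximal dose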
RGS4 inh – RGS4 inhibitors, primary screen, cell-based, HEK293 M3R inducible RGS4, calcium flux | 0.45% of 310,000 active | Regulator of G-protein signaling 4 (Homo sapiens), P49798 | B-score at 10 µM | Fluo-4 calcium flux; hits give high values; triggered by carbachol at its EC20;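 active means B-score, a plate-corrected calcium signal, over three deviations above library mean, with baseline fluorescence within five deviations of library mean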;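 further: RGS4 expression induced by doxycycline in cells with stable M3 receptor; B-score is computed from the integrated fluorescence ratio over baseline after carbachol; higher B-score means a larger calcium signal and so more RGS4 inhibition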
Target sequence (P49798 whole entry, looked up): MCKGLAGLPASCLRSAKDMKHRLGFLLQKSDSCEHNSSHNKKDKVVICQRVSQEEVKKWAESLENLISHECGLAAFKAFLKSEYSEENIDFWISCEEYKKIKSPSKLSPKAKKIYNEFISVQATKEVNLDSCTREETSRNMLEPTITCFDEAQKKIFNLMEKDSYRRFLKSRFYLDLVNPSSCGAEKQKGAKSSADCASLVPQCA
RGS4 act – RGS4 potentiators or activators, primary screen, cell-based, HEK293 M3R inducible RGS4, calcium flux. AID 463111, 2010. B-score at 10 µM. 0.92% of 310,000 active. carbachol calcium flux Fluo4; hits give low values;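 active means B-score of the integrated calcium signal more than 4 SD below the library mean, with starting fluorescence not abnormally high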;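 further: negative B-score means reduced calcium response which marks RGS4 activation or potentiation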
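test system = HEK293 cells with stable M3R and inducible RGS4 | schedule = recording 10 s baseline at 1 Hz, 100 s post-agonist | technique = Fluo4-AM (2 µM) calcium-flux fluorescence, kinetic read | measure = Agonist-evoked peak-minus-minimum fluorescence over baseline, integrated ratio, B score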
MrgX1 agonist – agonists of human MrgX1 receptor, primary screen, HEK293 cells, Fluo-4 calcium flux; Mas-related G-protein coupled receptor member X1 (Homo sapiens), Q96LB2; Fluo-4 calcium fluorescence, agonist mode; hits give high values; B-score at 10 µM; 0.44% of 310,000 active;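 active means calcium response B-score plate-corrected fluorescence ratio at least 3 library SD, with starting fluorescence B-score inside 5 SD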
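Material: HEK293 cells stably expressing human MrgX1 receptor | Quantity: 15,000 cells per well | Times: Cells plated overnight, dye loaded 0.5 h 37 °C, 0.5 h room temperature | Measured by: Kinetic Fluo-4 NW fluorescence of intracellular calcium | Control set: Positive and negative controls per plate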
Numbers without * were called inactive.

Results for CC(C)N1CCN(Cc2ccc(OCc3ccccc3)cc2)CC1CCO (stereo not given) ?
MrgX1 allo act: inactive; MrgX1 antagonist: inactive; RGS4 inh: inactive; RGS4 act: -7*; MrgX1 agonist: inactive

How did COc1cc(/C=C2\SC(=S)N(NC(=O)c3ccc(O)cc3)C2=O)ccc1O do in these assays?
MrgX1 allo act: inactive; MrgX1 antagonist: inactive; RGS4 inh: inactive; RGS4 act: inactive; MrgX1 agonist: inactive

Results for O=C(C1=COCCO1)N1CCN(S(=O)(=O)c2cccc(Cl)c2Cl)CC1 ?
MrgX1 allo act: inactive; MrgX1 antagonist: -5.7*; RGS4 inh: inactive; RGS4 act: inactive; MrgX1 agonist: inactive

What do the screens show for `O=C(COc1ccccc1)NNC(=S)NC(=O)c1ccc(Cl)cc1Cl`?
MrgX1 allo act: inactive; MrgX1 antagonist: inactive; RGS4 inh: inactive; RGS4 act: inactive; MrgX1 agonist: 98*

What do the screens show for `CC1(C)CC2(CCO1)OC(=O)CC2C(=O)Nc1ccccc1Cl` (stereo not given)?
MrgX1 allo act: inactive; MrgX1 antagonist: inactive; RGS4 inh: inactive; RGS4 act: inactive; MrgX1 agonist: inactive

What do the screens show for `CCCn1c(N2CCN(Cc3ccc(Cl)cc3)CC2)nc2ccccc21`?
MrgX1 allo act: inactive; MrgX1 antagonist: inactive; RGS4 inh: inactive; RGS4 act: inactive; MrgX1 agonist: 30*

What do the screens show for `CC(C)(C)C(=O)c1sc2nc(-c3cccs3)cc(C(F)(F)F)c2c1N`?
MrgX1 allo act: inactive; MrgX1 antagonist: inactive; RGS4 inh: inactive; RGS4 act: -9.7*; MrgX1 agonist: inactive

Results for COc1cc(NC(=O)C(C)Oc2ccccc2)ccc1NC(=O)COc1ccccc1 (stereo not given) ?
MrgX1 allo act: inactive; MrgX1 antagonist: inactive; RGS4 inh: inactive; RGS4 act: inactive; MrgX1 agonist: inactive

Results for O=C(Cc1ccc2ccccc2c1)Nc1ccccc1Br ?
MrgX1 allo act: inactive; MrgX1 antagonist: inactive; RGS4 inh: inactive; RGS4 act: inactive; MrgX1 agonist: inactive

What do the screens show for `CC1=NN2C(=N)/C(=C\c3cc(C)n(-c4ccc(C)cc4)c3C)C(=O)N=C2S1`?
MrgX1 allo act: inactive; MrgX1 antagonist: inactive; RGS4 inh: inactive; RGS4 act: inactive; MrgX1 agonist: inactive

How did Cc1cc(=O)[nH]c(SCC(=O)c2ccc(F)c(C)c2)n1 do in these assays?
MrgX1 allo act: inactive; MrgX1 antagonist: inactive; RGS4 inh: inactive; RGS4 act: inactive; MrgX1 agonist: inactive

How did COc1cc2c(cc1NC(=O)C(C)Sc1ccc(C)cc1)oc1ccccc12 (stereo not given) do in these assays?
MrgX1 allo act: inactive; MrgX1 antagonist: inactive; RGS4 inh: inactive; RGS4 act: -7*; MrgX1 agonist: inactive

Results for CC[N+](CC)(CC(=O)Nc1c(C)cccc1C)Cc1ccccc1 ?
MrgX1 allo act: inactive; MrgX1 antagonist: inactive; MrgX1 agonist: inactive

What do the screens show for `CCC(C)(C)n1nnnc1CN1CCN(C(c2ccccc2)c2ccccc2)CC1`?
MrgX1 allo act: inactive; MrgX1 antagonist: inactive; RGS4 inh: inactive; RGS4 act: -7.5*; MrgX1 agonist: inactive

Results for O=C(CC1NC(=O)NC1=O)Nc1ccc(Cl)cc1 (stereo not given) ?
MrgX1 allo act: inactive; MrgX1 antagonist: inactive; RGS4 inh: inactive; RGS4 act: inactive; MrgX1 agonist: inactive

How did Cc1ccc(Oc2ncccc2/C=N/OCc2ccc(Cl)c(Cl)c2)cc1 do in these assays?
MrgX1 allo act: 8.6*; MrgX1 antagonist: inactive; RGS4 inh: inactive; RGS4 act: inactive; MrgX1 agonist: inactive
